Values belong to the compound of their own block, whether it stands above or below them. Active and inactive are the calls of the source. The rule behind the calls is not given here.
How the values were obtained:
MCF7 = assay: Antiproliferative activity against human MCF7 cells after 72 hrs by MTT assay; type: functional; conditions: MCF7, 72 h
In short: (§1)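 Compounds from 10 mM DMSO stocks. Cells seeded at 8 × 10^3 per well and held 18 h at 37 °C in humidified 5% CO2. Medium was then replaced with fresh medium holding graded compound concentrations, in triplicate, for 72 h at 37 °C. Viability was read by MTT. GI50 is the concentration giving 50% inhibition of proliferation. Mean ± SE of ≥3 independent dose-response experiments.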

CCRF-CEM = assay: Antiproliferative activity against human CCRF-CEM cells after 72 hrs by MTT assay; type: functional; in short: as §1
Jurkat [1] = assay: Antiproliferative activity against human Jurkat cells after 72 hrs by MTT assay; type: functional; in short: as §1
THP-1 = assay: Antiproliferative activity against human THP1 cells after 72 hrs by MTT assay; type: functional; conditions: THP-1, 72 h; in short: as §1
HT-29 = assay: Antiproliferative activity against human HT-29 cells after 72 hrs by MTT assay; type: functional; conditions: HT-29, 72 h; in short: as §1
HL-60 = assay: Antiproliferative activity against human HL60 cells after 72 hrs by MTT assay; type: functional; conditions: HL-60, 72 h; in short: as §1
RS4-11 = assay: Antiproliferative activity against human RS4:11 cells after 72 hrs by MTT assay; type: functional; conditions: RS4-11, 72 h; in short: as §1
HeLa [2] = assay: Antiproliferative activity against human HeLa cells after 72 hrs by MTT assay; type: functional; in short: as §1
A549 = assay: Antiproliferative activity against human A549 cells after 72 hrs by MTT assay; type: functional; conditions: A549, 72 h; in short: as §1
SEM cells = assay: Antiproliferative activity against human SEM cells after 72 hrs by MTT assay; type: functional; in short: as §1
MV4-11 = assay: Antiproliferative activity against human MV4-11 cells after 72 hrs by MTT assay; type: functional; conditions: MV4-11, 72 h; in short: as §1
[3] = Selectivity index, ratio of IC50 for phytohematoaglutinin-stimulated human PBL to GI50 for human CCRF-CEM cells
In short: (§2)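 Ratio of two 72 h MTT viability values. Healthy-donor PBL were isolated on a density gradient, rested overnight, then seeded as non-adherent cells at 5 × 10^5 cells/mL with 2.5 μg/mL PHA and exposed to graded compound concentrations. Leukemia cells were grown in RPMI-1640 with 10% FBS, seeded at 8 × 10^3 cells/well, pre-incubated 18 h at 37 °C, and dosed in triplicate.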

PBL [4] = assay: Antiproliferative activity against human PBL after 72 hrs by MTT assay; type: cell-based
In short: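 PBL from healthy donors separated on a Lymphoprep gradient, washed, and held overnight at 1.0 × 10^6 cells/mL in RPMI-1640 with 10% FBS. Non-adherent resting cells resuspended at 5 × 10^5 cells/mL without PHA. Graded compound concentrations for 72 h, then MTT. Mean ± SEM of three separate experiments.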

[5] = Metabolic stability in human liver microsomes assessed as parent compound remaining at 10 uM after 60 mins by fluorescence based HPLC analysis; type: ADME, microsome; conditions: read-out: Stability
In short: (§3)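 Compound at 10 μM final in 0.1 M KH2PO4 pH 7.4 with 1.0 mg/mL pooled mixed-gender human liver microsomes, without or with 1 mM NADPH; buffer-only controls. Started with microsomes after 3-min equilibration and run at 37 °C for 0–60 min. Stopped with ice-cold acetonitrile, centrifuged, supernatant run on C18 HPLC with fluorescence detection (ex 344/em 493 nm). % remaining from peak area versus 0 min. Mean ± SD, n = 3–4.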

PBL [6] = assay: Antiproliferative activity against phytohematoaglutinin-stimulated human PBL after 72 hrs by MTT assay; type: cell-based
In short: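 Donor PBL isolated on a Lymphoprep gradient and rested overnight in RPMI-1640 with 10% FBS. Non-adherent cells resuspended at 5 × 10^5 cells/mL in growth medium with 2.5 μg/mL PHA. Graded compound concentrations added; viability by MTT at 72 h. Mean ± SEM of three separate experiments.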

[7] = Inhibition of bovine brain tubulin assembly preincubated for 20 mins followed by GTP addition by turbidometric method; parameters: species or system Bos taurus
In short: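 Varying compound concentrations pre-incubated with 10 μM bovine brain tubulin in glutamate buffer at 30 °C, then chilled to 0 °C. GTP added to 0.4 mM final, mixture warmed to 30 °C, turbidity followed at 350 nm.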

Liver [8] = assay: Metabolic stability in human liver microsomes at 10 uM after 60 mins in presence of NADPH by fluorescence based HPLC analysis; type: ADME, microsome; conditions: 1 h; in short: as §3
HeLa [9] = assay: Cell cycle arrest in human HeLa cells assessed as accumulation at G2/M phase after 24 hrs by propidium iodide staining based flow cytometry; type: functional
In short: (§4)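 5 × 10^5 cells exposed to varying compound concentrations for 24 h. Cells collected, fixed in ice-cold 70% ethanol, and lysed in buffer with RNase A and 0.1% Triton X-100. PI-stained, then analysed by flow cytometry for phase distribution from DNA histograms. Mean of two independent experiments.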

HeLa [10] = assay: Cell cycle arrest in human HeLa cells assessed as reduction in G1 phase at 50 to 100 nM after 24 hrs by propidium iodide staining based flow cytometry relative to control; type: functional; in short: as §4
Jurkat [11] = assay: Cell cycle arrest in human Jurkat cells assessed as accumulation at G2/M phase after 24 hrs by propidium iodide staining based flow cytometry; type: functional; in short: as §4
HeLa [12] = assay: Cell cycle arrest in human HeLa cells assessed as reduction in S phase at 50 to 100 nM after 24 hrs by propidium iodide staining based flow cytometry relative to control; type: functional; in short: as §4
[13] = Selectivity index, ratio of IC50 for phytohematoaglutinin-stimulated human PBL to GI50 for human Jurkat cells; in short: as §2
Bos taurus = species on record: Bos taurus; assay: Inhibition of [3H]colchicine binding to bovine brain tubulin at 5 uM relative to control
In short: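 Reaction mixtures held 1 μM tubulin, 5 μM [3H]colchicine and 5 μM test compound. Inhibition of bound radiolabel measured relative to control.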

HeLa [14] = assay: Induction of ROS generation in human HeLa cells at 10 to 100 nM after 24 to 48 hrs by H2-DCFDA staining based flow cytometry; type: functional, cell-based
In short: (§5)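 Cells exposed for 24 or 48 h at the indicated concentrations, then loaded with H2-DCFDA. ROS read as oxidised DCF fluorescence by flow cytometry. Mean ± SEM of three independent experiments.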

Jurkat [15] = assay: Induction of ROS generation in human Jurkat cells at 10 to 100 nM after 24 to 48 hrs by H2-DCFDA staining based flow cytometry; type: functional, cell-based; in short: as §5
Jurkat [16] = assay: Cell cycle arrest in human Jurkat cells assessed as accumulation at G2/M phase at 100 nM after 24 hrs by propidium iodide staining based flow cytometry relative to control; type: functional; in short: as §4
Liver [17] = assay: Drug metabolism in human liver microsomes assessed as 7-phenyl-3H-pyrrolo[3,2-f]quinolin-9(6H)-one formation at 10 uM after 60 mins by fluorescence based HPLC analysis; type: ADME, microsome; conditions: 1 h; in short: as §3
HeLa [18] = assay: Cell cycle arrest in human HeLa cells assessed as accumulation at G2/M phase at 100 nM after 24 hrs by propidium iodide staining based flow cytometry relative to control; type: functional; in short: as §4
HeLa [19] = assay: Cell cycle arrest in human HeLa cells assessed as accumulation at G2/M phase at 50 to 100 nM after 24 hrs by propidium iodide staining based flow cytometry; type: functional; in short: as §4
Jurkat [20] = assay: Cell cycle arrest in human Jurkat cells assessed as accumulation at G2/M phase at 50 to 100 nM after 24 hrs by propidium iodide staining based flow cytometry; type: functional; in short: as §4

GI50 (MCF7): 5 nM
GI50 (CCRF-CEM): 17 nM
GI50 (Jurkat [1]): 0.3 nM
GI50 (THP-1): 74 nM
GI50 (HT-29): 1 nM
GI50 (HL-60): 2 nM
GI50 (RS4-11): 0.1 nM
GI50 (HeLa [2]): 1.6 nM
GI50 (A549): 9 nM
GI50 (MV4-11): 19 nM
Compound: O=C(C1CC1)n1ccc2c3c(=O)cc(-c4ccccc4)[nH]c3ccc21
GI50 (SEM cells): 0.4 nM

GI50 (MCF7): 152 nM
IC50 [7]: 1200 nM
GI50 (CCRF-CEM): 42 nM
GI50 (Jurkat [1]): 34 nM
GI50 (THP-1): 92 nM
GI50 (HT-29): 7 nM
GI50 (HL-60): 215 nM
GI50 (RS4-11): 18 nM
GI50 (HeLa [2]): 36 nM
GI50 (A549): 3 nM
inhibition (Bos taurus): 42%
GI50 (MV4-11): 49 nM
Compound: CS(=O)(=O)n1ccc2c3c(=O)cc(-c4ccccc4)[nH]c3ccc21
IC50 (PBL [4]): > 100000 nM
IC50 (PBL [6]): > 100000 nM
Activity (HeLa [19]): Active
Activity (HeLa [14]): Active
Activity (Jurkat [15]): Active
Activity (Jurkat [20]): Active
GI50 (SEM cells): 23 nM

The next lines start with the compound.

Compound: O=c1cc(-c2ccccc2)[nH]c2ccc3c(c12)CCN3S(=O)(=O)c1ccc(C(F)(F)F)cc1
GI50 (MCF7): 475 nM
GI50 (CCRF-CEM): 435 nM
GI50 (Jurkat [1]): 256 nM
GI50 (THP-1): 846 nM
GI50 (HT-29): 255 nM
GI50 (HL-60): 1620 nM
GI50 (RS4-11): 211 nM
GI50 (HeLa [2]): 373 nM
GI50 (A549): 541 nM
GI50 (SEM cells): 336 nM
GI50 (MV4-11): 356 nM

Compound: O=C(c1ccccc1)n1ccc2c3c(=O)cc(-c4ccccc4)[nH]c3ccc21
Selectivity Index [3]: 1000 - 2000
IC50 (PBL [4]): 28000 nM
remaining at 1 h, 10 µM [5]: > 60%
GI50 (MCF7): 0.2 nM
IC50 (PBL [6]): 15200 nM
IC50 [7]: 890 nM
Stability (Liver [8]): Stable
GI50 (CCRF-CEM): 12 nM
GI50 (Jurkat [1]): 16 nM
Activity (HeLa [9]): Dose-dependent effect
Activity (HeLa [10]): Active
GI50 (THP-1): 5 nM
GI50 (HT-29): 0.1 nM
Activity (Jurkat [11]): Dose-dependent effect
GI50 (HL-60): 2 nM
GI50 (RS4-11): 0.3 nM
Activity (HeLa [12]): Active
GI50 (HeLa [2]): 0.2 nM
Selectivity Index [13]: 1000 - 2000
GI50 (A549): 10 nM
inhibition (Bos taurus): 70%
Activity (HeLa [14]): Active
Activity (Jurkat [15]): Active
Activity (Jurkat [16]): >50%
Drug metabolism (Liver [17]): Metabolite_Detected
Activity (HeLa [18]): >50%
GI50 (SEM cells): 0.9 nM
GI50 (MV4-11): 2 nM

Compound: CS(=O)(=O)N1CCc2cc3[nH]c(-c4ccccc4)cc(=O)c3cc21
GI50 (MCF7): > 10000 nM
GI50 (CCRF-CEM): > 10000 nM
GI50 (Jurkat [1]): > 10000 nM
GI50 (THP-1): > 10000 nM
GI50 (HT-29): > 10000 nM
GI50 (HL-60): > 10000 nM
GI50 (RS4-11): > 10000 nM
GI50 (HeLa [2]): 7640 nM
GI50 (A549): > 10000 nM
GI50 (SEM cells): > 10000 nM
GI50 (MV4-11): > 10000 nM

Compound: O=C(c1ccccc1)N1CCc2c1ccc1[nH]c(-c3ccccc3)cc(=O)c21
GI50 (MCF7): 1110 nM
GI50 (CCRF-CEM): 1040 nM
GI50 (Jurkat [1]): 1340 nM
GI50 (THP-1): 2170 nM
GI50 (HT-29): 1590 nM
GI50 (HL-60): 2640 nM
GI50 (RS4-11): 256 nM
GI50 (HeLa [2]): 331 nM
GI50 (A549): 918 nM
GI50 (SEM cells): 918 nM
GI50 (MV4-11): 1540 nM

— ChEMBL document CHEMBL3992497, “Synthesis, structure-activity relationships and biological evaluation of 7-phenyl-pyrroloquinolinone 3-amide derivatives as potent antimitotic agents” (Eur J Med Chem, 2017)
